Data published in ChEMBL document CHEMBL1148267, “Synthesis and biological activity of a novel squalene epoxidase inhibitor, FR194738” (Bioorg Med Chem Lett, 2004).
Blank lines part the entries; values can stand above or below the compound they belong to.

What was measured:
Canis familiaris [1] = organism: Canis familiaris; assay: In vitro inhibitory activity was evaluated against dog squalence epoxidase; format: functional, Canis lupus familiaris
Procedure, shortened: (§1)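 Source of enzyme: dog or rat liver microsomes, or HepG2 cell homogenate for human, solubilized in 2% Triton X-100. Each was incubated with AMO-1680, FAD, NADPH, EDTA, [³H]squalene and drug for 90 min at 37 °C. The reaction was stopped with ethanolic KOH. Non-saponifiable lipids were separated by silica TLC and 2,3-oxidosqualene radioactivity was counted to give IC50.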

Homo sapiens = organism: Homo sapiens; assay: In vitro inhibitory activity was evaluated against human squalence epoxidase; format: functional; procedure, shortened: as §1
[2] = Partition coefficient (logP); format: physicochemical; conditions: octanol/water
[3] = Compound was evaluated for area under the curve (0-8 h); format: ADME, organism-based; design: time < 8 hr; conditions: rat, in vivo
Procedure, shortened: (§2)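 Rats dosed orally with a single 10 mg/kg dose, given as a suspension in 0.5% methylcellulose. Plasma was sampled to derive Cmax, Tmax, AUC over 0–8 h and bioavailability.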

[4] = Compound was evaluated for maximum concentration (Cmax) in suspension of 0.5% methylcellulose at a dose of 10 mg/kg in rat; format: ADME, organism-based; design: dose 10 mg/kg; conditions: in vivo; procedure, shortened: as §2
Rattus norvegicus = organism: Rattus norvegicus; assay: In vitro inhibitory activity was evaluated against rat squalence epoxidase; format: functional; procedure, shortened: as §1
[5] = Bioavailability in rat; format: ADME, organism-based; conditions: in vivo; procedure, shortened: as §2
[6] = Compound was evaluated for maximum time(Tmax) in suspension of 0.5% methylcellulose at a dose of 10 mg/kg in rat; format: ADME, organism-based; design: dose 10 mg/kg; conditions: in vivo; procedure, shortened: as §2
Canis familiaris [7] = assay: Compound was evaluated for artherogenic index in plasma lipoprotein cholesterol level (LDL cholesterol / HDL cholesterol) at a dose of 3.2 mg/kg/day; format: ADME, organism-based, Canis lupus familiaris; conditions: dog, in vivo
Procedure, shortened: (§3)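 Male beagle dogs (9–11 kg, n=3) dosed orally twice daily for 28 days, at 3.2, 10 or 32 mg/kg/day. On day 14, serum lipoprotein fractions were separated by ultracentrifugation. LDL and HDL cholesterol were measured enzymatically and expressed as % change. Atherogenic index was taken as the LDL/HDL ratio.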

Canis familiaris [8] = assay: Compound was evaluated for change in the effect of plasma lipoprotein cholesterol level (HDL) at a dose of 32 mg/kg/day; format: ADME, organism-based, Canis lupus familiaris; conditions: dog, in vivo; procedure, shortened: as §3
Canis familiaris [9] = assay: Compound was evaluated for change in the effect of plasma lipoprotein cholesterol level (LDL) at a dose of 3.2 mg/kg/day; format: ADME, organism-based, Canis lupus familiaris; conditions: dog, in vivo; procedure, shortened: as §3
Canis familiaris [10] = assay: Compound was evaluated for change in the effect of plasma lipoprotein cholesterol level (LDL) at a dose of 32 mg/kg/day; format: ADME, organism-based, Canis lupus familiaris; conditions: dog, in vivo; procedure, shortened: as §3
Canis familiaris [11] = assay: Compound was evaluated for change in the effect of plasma lipoprotein cholesterol level (HDL) at a dose of 3.2 mg/kg/day; format: ADME, organism-based, Canis lupus familiaris; conditions: dog, in vivo; procedure, shortened: as §3
Canis familiaris [12] = assay: Compound was evaluated for artherogenic index in plasma lipoprotein cholesterol level (LDL cholesterol / HDL cholesterol) at a dose of 10 mg/kg/day; format: ADME, organism-based, Canis lupus familiaris; conditions: dog, in vivo; procedure, shortened: as §3
Canis familiaris [13] = assay: Compound was evaluated for artherogenic index in plasma lipoprotein cholesterol level (LDL cholesterol / HDL cholesterol) at a dose of 32 mg/kg/day; format: ADME, organism-based, Canis lupus familiaris; conditions: dog, in vivo; procedure, shortened: as §3
Canis familiaris [14] = assay: Compound was evaluated for change in the effect of plasma lipoprotein cholesterol level (LDL) at a dose of 10 mg/kg/day; format: ADME, organism-based, Canis lupus familiaris; conditions: dog, in vivo; procedure, shortened: as §3
Canis familiaris [15] = assay: Compound was evaluated for change in the effect of plasma lipoprotein cholesterol level (HDL) at a dose of 10 mg/kg/day; format: ADME, organism-based, Canis lupus familiaris; conditions: dog, in vivo; procedure, shortened: as §3
HepG2 = assay: In vitro inhibitory activity was evaluated on cholesterol biosynthesis in HepG2 cells; format: functional, cell-based; conditions: Homo sapiens
Procedure, shortened: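 HepG2 cells were kept overnight in 10% human lipoprotein-deficient serum, then preincubated 1 h with drug. [¹⁴C]acetate was added for 2 h. Cells were lysed and saponified with ethanolic KOH. Digitonin was added to the non-saponifiable lipids, and radioactivity of the digitonin-coprecipitable sterols was counted to give IC50.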

IC50 (Canis familiaris [1]; Canis lupus familiaris): 77 nM
IC50 (Homo sapiens; Homo sapiens): 11 nM
logP ([2]; read-out: logP): 6.78
Compound: CN(C/C=C/C#CC(C)(C)C)Cc1cccc(OCC(C)(C)OCc2ccsc2)c1

IC50 (Canis familiaris [1]): 34 nM
IC50 (Homo sapiens; Homo sapiens): 5.4 nM
logP ([2]; read-out: logP): 7.3
Compound: CCN(C/C=C/C#CC(C)(C)C)Cc1cccc(OCC(C)(C)OCc2ccsc2)c1

IC50 (Canis familiaris [1]; Canis lupus familiaris): 230 nM
IC50 (Homo sapiens; Homo sapiens): 25 nM
logP ([2]; read-out: logP): 6.6
Compound: CCN(C/C=C/C#CC(C)(C)C)Cc1cccc(OCCOCc2ccsc2)c1

AUC(0-t) at 8 h [3]: 1390 ng·h/mL
IC50 (Canis familiaris [1]; Canis lupus familiaris): 43 nM
IC50 (Homo sapiens; Homo sapiens): 7.2 nM
Cmax [4]: 329 ng/mL
IC50 (Rattus norvegicus): 36 nM
bioavailability [5]: 16.5%
Tmax [6]: 1.67 h
logP ([2]; read-out: logP): 8.19
Compound: CCN(C/C=C/C#CC(C)(C)C)Cc1cccc(OCc2cc(-c3ccsc3)cs2)c1

IC50 (Canis familiaris [1]; Canis lupus familiaris): 370 nM
IC50 (Homo sapiens; Homo sapiens): 23 nM
logP ([2]; read-out: logP): 7.48
Compound: CCN(C/C=C/C#CC(C)(C)C)Cc1cccc(OCC(C)(C)OC(=O)c2ccsc2)c1

IC50 (Homo sapiens; Homo sapiens): 160 nM
logP ([2]; read-out: logP): 8.45
Compound: C=CCC(CC=C)(COc1cccc(CN(CC)C/C=C/C#CC(C)(C)C)c1)OCc1ccsc1

AUC(0-t) at 8 h [3]: 1870 ng·h/mL
IC50 (Canis familiaris [1]): 14 nM
IC50 (Homo sapiens): 9.8 nM
Cmax [4]: 486 ng/mL
IC50 (Rattus norvegicus): 25 nM
Activity (Canis familiaris [7]): -2%
HDL (Canis familiaris [8]): -27%
LDL (Canis familiaris [9]): -2%
LDL (Canis familiaris [10]): -61%
bioavailability [5]: 32.9%
HDL (Canis familiaris [11]): 0%
Activity (Canis familiaris [12]): -38%
Tmax [6]: 1.17 h
logP [2]: 7.3
Activity (Canis familiaris [13]): -47%
LDL (Canis familiaris [14]): -47%
HDL (Canis familiaris [15]): -14%
Compound: CCN(C/C=C/C#CC(C)(C)C)Cc1cccc(OCC(C)(C)OCc2ccsc2)c1.Cl

Compound: CC(C)n1c(/C=C/[C@H](O)C[C@H](O)CC(=O)O)c(-c2ccc(F)cc2)c2ccccc21 [FLUVASTATIN]
IC50 (HepG2): 28 nM

IC50 (HepG2): 40 nM
Compound: CCC(C)(C)C(=O)O[C@H]1C[C@@H](C)C=C2C=C[C@H](C)[C@H](CC[C@@H]3C[C@@H](O)CC(=O)O3)[C@H]21 [SIMVASTATIN]

IC50 (Canis familiaris [1]; Canis lupus familiaris): 51 nM
IC50 (Homo sapiens; Homo sapiens): 31 nM
logP ([2]; read-out: logP): 7.83
Compound: CCCN(C/C=C/C#CC(C)(C)C)Cc1cccc(OCC(C)(C)OCc2ccsc2)c1

IC50 (Homo sapiens; Homo sapiens): 120 nM
logP ([2]; read-out: logP): 8.36
Compound: CCN(C/C=C/C#CC(C)(C)C)Cc1cccc(OCC(CC)(CC)OCc2ccsc2)c1
